Our source for the IC50, viability and Activity values is ChEMBL document CHEMBL1142402, “Synthesis of curcumin mimics with multidrug resistance reversal activities” (Bioorg Med Chem, 2008).

A short description of experiment [1]: Cytotoxicity against multidrug resistant P-gp expressing human KBV20C cells assessed as cell viability in presence of paclitaxel by MTS assay. The format is functional, cell-based. (In general: Tetrazolium assays rely on reduction of a dye to a coloured formazan, in cell work by metabolically active cells.)
For experiment [2], the system named is KB. Kind of experiment: Cytotoxicity against human KB cells assessed as cell viability at 10 uM after 48 hrs by MTS assay. Type of experiment: functional. Particulars: read-out: Activity. The procedure, abridged: (§1)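 KB (P-gp-negative) and KBV20C (P-gp-expressing) cells were grown in RPMI 1640 with 10% FBS and 1% penicillin/streptomycin. KBV20C cells were maintained with 20 nM vincristine. Cells were exposed to each compound at 10 µM for 48 h. Viability (%) was read by MTS. Values are means ± standard deviation of three experiments.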

Experiment [3] can be described thus: Cytotoxicity against multidrug resistant P-gp expressing human KBV20C cells assessed as cell viability in presence of vincristine by MTS assay. The format is functional, cell-based.
Experiment [4] can be described thus: Cytotoxicity against multidrug resistant P-gp expressing human KBV20C cells assessed as cell viability at 10 uM after 48 hrs by MTS assay. Type of experiment: functional. Particulars: read-out: Activity. The method in brief:
as §1

A further experiment has as its system KBV20C. Kind of experiment: Inhibition of Pgp in multidrug resistant human KBV20C cells assessed as increase in intracellular accumulation of Rh123. Type of experiment: cell-based. The method in brief: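 They were then incubated a further 3 h with Rh123 and washed with PBS. Mean intracellular Rh123 fluorescence was measured by flow cytometry and expressed relative to control. Values are means ± SD of three independent experiments, compared by Student's t-test.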

The nature of experiment [5]: Cytotoxicity against multidrug resistant P-gp expressing human KBV20C cells assessed as cell viability after 48 hrs by MTS assay. Type of experiment: functional, cell-based.
Experiment [6] relates to KB. Kind of experiment: Cytotoxicity against human KB cells assessed as cell viability after 48 hrs by MTS assay. Type of experiment: functional, cell-based.

SMILES strings stand for the structures. Active and inactive are the calls of the source. The calls are words filed in the database; no cut-off is given here.

For `COc1cc(/C=C/C(=O)c2cccc(NC(=O)c3ccc(Cl)cc3Cl)c2)ccc1O`, the IC50 – broadly, the point on the concentration scale where inhibition reaches its midpoint – in experiment [1] worked out at 45 nM; in experiment [3], 720 nM. The viability at 10 µM with KB [2] worked out at 98.3%; in experiment [4], 94.6%.
The corresponding values for `COc1cc(/C=C/C(=O)c2cccc(N)c2)ccc1O` are 830 nM, 1260 nM, 97.6% and 99.4%.
As for `COC(=O)CC(=O)Nc1cccc(C(=O)/C=C/c2ccc(O)c(OC)c2)c1`, the figures for the IC50 in experiment [1] and in experiment [3] were 320 nM and 3810 nM, respectively. In addition, the values for the viability at 10 µM (in the experiment with KB [2]; in experiment [4]) were 72.9% and 106%, respectively.
The corresponding values for `COc1cc(/C=C/C(=O)CC(=O)/C=C/c2ccc(O)c(OC)c2)ccc1O` [CURCUMIN] are 420 nM, 820 nM, 89.2% and 93.1%.
`CCCC(=O)Nc1cccc(C(=O)/C=C/c2ccc(O)c(OC)c2)c1`: the IC50 came to 210 nM in experiment [1] and 2890 nM in experiment [3]. The viability at 10 µM in the experiment with KB [2] came out at 77.1%; in experiment [4], 80.8%.
As to `COc1cc(/C=C/C(=O)c2cccc(NC(C)=O)c2)ccc1O`, the IC50 amounted to 720 nM in experiment [1] and 1260 nM in experiment [3]. The viability at 10 µM worked out at 98.2% with KB [2] and 92.4% in experiment [4].
On to `COc1ccc(CCN(C)CCC[C@](C#N)(c2ccc(OC)c(OC)c2)C(C)C)cc1OC`, for which the result in the experiment with KBV20C was Active.
As for `COc1cc(/C=C/C(=O)c2cccc(NC(=O)c3ccco3)c2)ccc1O`, the figures for the IC50 in experiment [1] and in experiment [3] were 210 nM and 1440 nM, respectively. Further, the results for the viability at 10 µM (with KB [2]; in experiment [4]) were 60.2% and 77.6%, respectively.
With `COc1cc(/C=C/C(=O)c2cccc(NC(=O)c3cc(Cl)cc(Cl)c3)c2)ccc1O`, the IC50 in experiment [1] came out at 22 nM; in experiment [3], 410 nM. Further, the values for the viability at 10 µM (in the experiment on KB [2]; in experiment [4]) were 68.7% and 70.3%, respectively. The outcome in the experiment with KBV20C was Active.
Take `CC(=O)O[C@H]1C(=O)[C@@]2(C)[C@H]([C@H](OC(=O)c3ccccc3)[C@]3(O)C[C@H](OC(=O)[C@H](O)[C@@H](NC(=O)c4ccccc4)c4ccccc4)C(C)=C1C3(C)C)[C@]1(OC(C)=O)CO[C@@H]1C[C@@H]2O` [PACLITAXEL]: the IC50 came to 1.44 µM in experiment [5] and 4.2 nM in the experiment with KB [6].
`COc1cc(/C=C/C(=O)c2cccc(NC(=O)c3ccccc3)c2)ccc1O`: the IC50 in experiment [1] is 420 nM; in experiment [3] it was 3820 nM. Also, the viability at 10 µM is 89.5% in the experiment on KB [2] and 85.5% in experiment [4].
The corresponding values for `CCOC(=O)C(=O)Nc1cccc(C(=O)/C=C/c2ccc(O)c(OC)c2)c1` are 1090 nM, 3310 nM, 84.7% and 103%.
The corresponding values for `COc1cc(/C=C/C(=O)c2cccc(NC(=O)c3c(Cl)cccc3Cl)c2)ccc1O` are 100 nM, 1230 nM, 93.7% and 75.3%.
The corresponding values for `COc1cc(/C=C/C(=O)c2cccc(NC(=O)C(C)C)c2)ccc1O` are 240 nM, 2920 nM, 67.5% and 67.7%.
For the compound `CC[C@]1(O)C[C@H]2CN(CCc3c([nH]c4ccccc34)[C@@](C(=O)OC)(c3cc4c(cc3OC)N(C=O)[C@H]3[C@@](O)(C(=O)OC)[C@H](OC(C)=O)[C@]5(CC)C=CCN6CC[C@]43[C@@H]65)C2)C1` [VINCRISTINE], the figures for the IC50 (in experiment [5]; in the experiment on KB [6]) were 5.72 µM and 7.9 nM, respectively.
Turning to `COc1cc(/C=C/C(=O)c2cccc(NC(=O)c3cccs3)c2)ccc1O`, the IC50 in experiment [1] was 180 nM; in experiment [3], 1410 nM. Also, the viability at 10 µM with KB [2] was found to be 74.7%; in experiment [4] it was 83.6%.
Regarding `COc1cc(/C=C/C(=O)c2cccc(NC(=O)c3ccc(Cl)c(Cl)c3)c2)ccc1O`, the IC50 in experiment [1] turned out to be 26 nM; in experiment [3], 850 nM. Besides, the figures for the viability at 10 µM (in the experiment with KB [2]; in experiment [4]) were 78.3% and 72.6%, respectively. The result with KBV20C was Active.
With `COc1cc(/C=C/C(=O)c2cccc(NC(=O)c3ccc(Cl)cc3)c2)ccc1O`, the IC50 in experiment [1] was determined as 63 nM; in experiment [3], 480 nM. The viability at 10 µM in the experiment with KB [2] worked out at 95.7%; in experiment [4], 96.6%. The outcome with KBV20C was Active.
